According to PMC9521027 (ACS Omega, 2022):
Positions count from the first letter of the chain named.

Key:
[1] = target: T1, URAT1 K393E mutant (Homo sapiens, UniProt Q96S37, K393E); assay: 14C-uric acid uptake assay in transfected HEK293 cells; type: cell-based; conditions: K393E, HEK293 cells
T1 sequence (Q96S37 1-553 K393E): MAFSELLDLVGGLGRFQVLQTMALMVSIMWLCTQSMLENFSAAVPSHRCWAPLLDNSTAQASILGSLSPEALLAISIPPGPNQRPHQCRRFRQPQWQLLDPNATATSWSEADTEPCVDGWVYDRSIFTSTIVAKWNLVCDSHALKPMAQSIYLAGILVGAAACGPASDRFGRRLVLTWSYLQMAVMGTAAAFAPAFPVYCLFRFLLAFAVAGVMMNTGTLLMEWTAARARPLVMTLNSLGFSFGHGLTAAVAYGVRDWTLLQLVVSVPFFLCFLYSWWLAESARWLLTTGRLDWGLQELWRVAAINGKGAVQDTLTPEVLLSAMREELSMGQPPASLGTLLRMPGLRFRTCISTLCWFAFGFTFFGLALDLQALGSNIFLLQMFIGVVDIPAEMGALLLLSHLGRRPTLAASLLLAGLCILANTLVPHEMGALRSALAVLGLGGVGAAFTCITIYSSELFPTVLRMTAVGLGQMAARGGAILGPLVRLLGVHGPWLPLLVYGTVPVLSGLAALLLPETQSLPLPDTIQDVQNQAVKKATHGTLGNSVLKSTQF

[2] = target: T2, URAT1 K393R mutant (Homo sapiens, UniProt Q96S37, K393R); assay: 14C-uric acid binding assay with membrane protein; conditions: 2.5 μg membrane protein, 25 μM 14C-uric acid, 30 min
T2 sequence (Q96S37 1-553 K393R): T1 sequence (Q96S37 1-553 K393E) with E393R

[3] = target: T2, URAT1 K393R mutant; assay: Competitive inhibition test of unlabeled uric acid on 14C-uric acid uptake; type: cell-based
[4] = target: T2, URAT1 K393R mutant; assay: 14C-uric acid uptake assay in transfected HEK293 cells; type: cell-based; conditions: K393R, HEK293 cells
[5] = target: T3, URAT1 K393D mutant (Homo sapiens, UniProt Q96S37, K393D); assay: 14C-uric acid binding assay with membrane protein; conditions: 2.5 μg membrane protein, 25 μM 14C-uric acid, 30 min
T3 sequence (Q96S37 1-553 K393D): T1 sequence (Q96S37 1-553 K393E) with E393D
Outline: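 Membranes came from HEK293 cells transiently transfected (Lipofectamine 3000) with sequence-confirmed site-directed K393 mutant hURAT1 plasmids; control membranes came from cells transfected with pECFP empty vector. Cells were harvested in ice-cold 25 mM HEPES pH 7.3 with 125 mM sodium gluconate, and membranes were extracted with a kit. Protein was incubated at room temperature, then rapid-filtered, washed with ice-cold DPBS, dissolved in 0.1 M NaOH and scintillation-counted. n = 3, mean ± SD.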

[6] = target: T3, URAT1 K393D mutant; assay: 14C-uric acid uptake assay in transfected HEK293 cells; type: cell-based; conditions: K393D, HEK293 cells
[7] = target: T4, URAT1 K393H mutant (Homo sapiens, UniProt Q96S37, K393H); assay: as above; type: cell-based; conditions: K393H, HEK293 cells
T4 sequence (Q96S37 1-553 K393H): T1 sequence (Q96S37 1-553 K393E) with E393H

O=c1[nH]c(=O)c2[nH]c(=O)[nH]c2[nH]1 [uric acid]
14C-urate transport capacity lost compared with WT [1]: 70–80%
14C-uric acid binding capacity compared with WT [2]: similar
IC50 [3]: 113 ± 10.1 µM
14C-uric acid transport compared with WT [4]: no reduction
14C-uric acid binding compared with WT [5]: significant loss
14C-urate transport capacity lost compared with WT [6]: 70–80%
14C-uric acid transport capacity compared with WT [7]: slightly reduced
